ChEMBL document CHEMBL1221325, “Synthesis and ribonuclease A inhibition activity of resorcinol and phloroglucinol derivatives of catechin and epicatechin: Importance of hydroxyl groups” (Bioorg Med Chem, 2010)
The source made the active and inactive calls. The rule behind the calls is not given here.

What was measured:
[1] = molecular target: Ribonuclease pancreatic (Bos taurus) (UniProt P61823); assay: Inhibition of RNase A-mediated degradation of yeast tRNA assessed as residual tRNA band by agarose gel electrophoresis relative to control
[2] = molecular target: Ribonuclease pancreatic (Bos taurus) (UniProt P61823); assay: Binding affinity to RNase A by fluorescence quenching
Gallus gallus = organism: Gallus gallus; assay: Antiangiogenic activity against angiogenin-induced angiogenesis in chicken eggs at 150 uM for 10 days measured after 48 hrs by CAM assay; type: functional; details: Egg
Procedure, shortened: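 Chick embryo chorioallantoic membrane exposed through a small hole drilled in the shell on day 2. 10 µl aliquots of angiogenin, alone or mixed with compound, dried on transparent discs, which were inverted onto the CAM on day 10. Response read after 48 h as density of blood vessel formation against a control set.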

Chain of Ribonuclease pancreatic (Bos taurus) (P61823 whole entry, looked up): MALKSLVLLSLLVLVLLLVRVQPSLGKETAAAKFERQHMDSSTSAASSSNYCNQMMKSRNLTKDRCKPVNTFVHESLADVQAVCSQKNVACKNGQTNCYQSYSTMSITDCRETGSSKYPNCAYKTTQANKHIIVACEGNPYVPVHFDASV

`Oc1cc(O)c2c(c1)O[C@H](c1ccc(O)c(O)c1)[C@H](O)C2` showed a Ratio [1] of 0.295.
For `Oc1cc(O)c([C@@H]2c3c(O)cc(O)cc3O[C@H](c3ccc(O)c(O)c3)[C@@H]2O)c(O)c1`, the Kb [2] was 3.14 ×10⁴ /M and the Ratio [1] was 0.699.
For `Oc1cc(O)c2c(c1)OC(c1ccc(O)c(O)c1)C(O)C2` (stereo not drawn), the Ratio [1] was 0.331.
`Nc1ccn([C@@H]2O[C@H](CO)[C@@H](OP(=O)(O)O)[C@H]2O)c(=O)n1` was tested, and the Ratio [1] was 0.71.
Work on `Oc1ccc([C@@H]2c3c(O)cc(O)cc3O[C@H](c3ccc(O)c(O)c3)[C@H]2O)c(O)c1` yielded a Kb [2] of 1.37 ×10⁴ /M and a Ratio [1] of 0.612.
With `Oc1cc(O)c([C@H]2c3c(O)cc(O)cc3O[C@H](c3ccc(O)c(O)c3)[C@@H]2O)c(O)c1` the Activity (Gallus gallus) was “Active”, the Kb [2] was 6.76 ×10⁴ /M and the Ratio [1] was 0.704.
In the case of `Oc1ccc([C@H]2c3c(O)cc(O)cc3O[C@H](c3ccc(O)c(O)c3)[C@@H]2O)c(O)c1`, the Activity (Gallus gallus) was “Active”, the Kb [2] was 2.42 ×10⁴ /M and the Ratio [1] was 0.659.
